HCV core dimer = inhibitors of HCV core protein dimerization, primary screen, biochemical, TR-FRET, high-throughput; inhibition, % at 5 µM; TR-FRET GST/Flag-core106 dimerization, 1536-well; 300,000 tested, 0.33% active;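 active = inhibition above the mean of all tested compounds plus 3 SD, set per screening campaign, cut at about 45% in these data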
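System: GST/Flag-tagged HCV core106 proteins. Incubation: compound-protein-antibody incubation 4 h at 22.5 °C. Technique: HTRF with 340 nm excitation, 617/671 nm emission. Medium: KF-containing HEPES buffer, pH 7.45, DTT, CHAPS, BSA. Read-out: inhibition (%) from 671 over 617 nm ratio. Also added: Eu(K)-anti-GST 90 ng/mL plus XL665-anti-Flag 1 µg/mL.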
GPR7 antagonist = GPR7 receptor antagonists, primary screen, cell-based, fluorescence, single concentration | GPR7-expressing cells, fluorescence antagonist assay | Neuropeptides B/W receptor type 1 (Homo sapiens), P48145 | inhibition, % at 4.4 µM | 290,000 tested, 1.1% active; in the data active = inhibition above about 16%, passing the limit was not always enough;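 also: cells stimulated with the agonist NPW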
pCIP destab = p/CIP-EGFP fusion destabilizers, primary screen, fluorescence, F442A cells. Q05BA5. 290,000 tested, 0.01% active. 16 h. AID 1984, 2009. decrease of EGFP signal, % at 10 µM;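 active = EGFP signal decrease of at least 30% at 10 µM or well 3 SD below plate mean, unless failing retest; inactive = the rest, including hits failing retest or dose response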
Target sequence (Q05BA5 1-1403): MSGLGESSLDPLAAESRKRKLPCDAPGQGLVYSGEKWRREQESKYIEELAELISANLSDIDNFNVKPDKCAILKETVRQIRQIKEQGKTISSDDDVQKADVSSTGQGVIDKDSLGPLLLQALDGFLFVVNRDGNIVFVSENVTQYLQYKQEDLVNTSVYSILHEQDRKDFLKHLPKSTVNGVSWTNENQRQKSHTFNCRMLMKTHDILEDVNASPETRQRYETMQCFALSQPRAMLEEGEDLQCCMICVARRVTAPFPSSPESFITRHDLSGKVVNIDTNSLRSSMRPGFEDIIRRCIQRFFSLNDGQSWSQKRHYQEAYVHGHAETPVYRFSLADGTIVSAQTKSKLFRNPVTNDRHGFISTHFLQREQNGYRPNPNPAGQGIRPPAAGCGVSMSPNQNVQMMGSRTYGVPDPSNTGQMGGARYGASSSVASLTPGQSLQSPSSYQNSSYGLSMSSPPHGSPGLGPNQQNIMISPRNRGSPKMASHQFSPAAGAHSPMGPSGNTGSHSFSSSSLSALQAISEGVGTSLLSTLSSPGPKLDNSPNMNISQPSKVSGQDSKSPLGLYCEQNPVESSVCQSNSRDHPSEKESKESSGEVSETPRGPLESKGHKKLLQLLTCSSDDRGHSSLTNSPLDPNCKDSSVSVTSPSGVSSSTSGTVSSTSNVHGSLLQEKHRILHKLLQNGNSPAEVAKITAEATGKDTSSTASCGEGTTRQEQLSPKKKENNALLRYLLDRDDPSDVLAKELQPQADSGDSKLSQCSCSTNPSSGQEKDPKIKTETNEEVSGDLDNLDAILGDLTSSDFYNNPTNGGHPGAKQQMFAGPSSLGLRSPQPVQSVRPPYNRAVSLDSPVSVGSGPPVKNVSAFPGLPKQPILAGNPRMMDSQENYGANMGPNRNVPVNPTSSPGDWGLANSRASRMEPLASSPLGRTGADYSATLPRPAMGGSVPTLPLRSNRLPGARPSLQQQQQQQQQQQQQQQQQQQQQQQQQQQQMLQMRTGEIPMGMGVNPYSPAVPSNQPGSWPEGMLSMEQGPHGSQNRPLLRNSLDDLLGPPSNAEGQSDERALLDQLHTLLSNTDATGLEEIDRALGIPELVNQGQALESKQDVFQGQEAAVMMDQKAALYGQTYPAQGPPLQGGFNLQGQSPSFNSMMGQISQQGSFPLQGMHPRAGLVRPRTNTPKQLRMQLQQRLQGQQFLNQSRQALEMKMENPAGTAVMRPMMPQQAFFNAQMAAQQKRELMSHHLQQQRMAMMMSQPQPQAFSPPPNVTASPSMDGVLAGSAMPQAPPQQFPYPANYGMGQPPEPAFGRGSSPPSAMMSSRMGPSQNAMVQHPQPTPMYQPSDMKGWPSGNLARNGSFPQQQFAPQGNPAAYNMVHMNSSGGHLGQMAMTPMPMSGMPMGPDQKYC
DNA FID counter-1 = compounds displacing fluorescent DNA intercalator, primary screen, artefact control for HCV NS3 helicase inhibitor project, biochemical, FID fluorescence | AID 1845, 2009 | 290,000 tested, 0.17% active | DNA fluorescent intercalator displacement | inhibition, % at 7.9 µM;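 also: higher means more ethidium bromide displaced from hairpin DNA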
NS3 helicase inh = inhibitors of HCV NS3 helicase, primary screen, biochemical, Cy5 molecular beacon fluorescence | Hepatitis C virus NS3 helicase | NS3 helicase DNA unwinding | inhibition, % at 10.9 µM | 290,000 tested, 0.56% active;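 active = inhibition above the mean of all tested compounds plus 3 SD, set per campaign, cut at about 35% in these data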
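assay system = NS3 helicase fragment of HCV | buffer or medium = MOPS pH 6.5, MgCl2, DTT, Tween20, BSA | timing = 60 min unwinding reaction at 25 °C after ATP addition | signal = Cy5 beacon fluorescence read at start and 1 h | read-out basis = % inhibition of unwinding | control set = low DMSO, high thioflavine S at 110 µM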
NS3 helicase cf = HCV NS3 helicase inhibitors, retest, confirmation, biochemical, Cy5 molecular beacon fluorescence, triplicate; shares compounds with NS3 helicase inh; NS3 helicase DNA unwinding; inhibition, % at 10.9 µM; 1,600 tested, 31% active; AID 1943, 2009;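 active = inhibition above the mean of all tested compounds plus 3 SD, cutoff set per campaign, cut at about 36% in these data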
DNA FID counter-2 = compounds displacing fluorescent DNA intercalator, artefact control for HCV NS3 helicase inhibitor project, biochemical, FID fluorescence, triplicate. 1,600 tested, 4% active. AID 1945, 2009. DNA fluorescent intercalator displacement. shares compounds with NS3 helicase inh. inhibition, % at 7.9 µM;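 also: higher means more displacement of ethidium bromide from the DNA hairpin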
DNA FID DR = compounds displacing fluorescent intercalator from DNA, dose response, counter-screen for HCV NS3 helicase inhibitor project, biochemical, fluorescence; 120 tested, under 10 active; IC50, µM; shares compounds with NS3 helicase inh; fluorescent intercalator displacement from DNA; call rule not given here
Large screens that a line does not name were inactive (follow-up assays come after a bar, where shown). Rows were chosen to be rich in hits. Some 1.9% of all compounds tested hit in one or more screens of this group. Rule as the data show it, unless noted: active = inhibition above about 37%; inactive = the rest.

CN(CCc1cn[nH]c1)C(=O)C1CCC(=O)N(CC2CCCCC2)C1 (configuration not stated)	none (no result: HCV core dimer)
C=C(C)CN(CC)c1nc(N)c2c(N)nc3c(c2c1C#N)CC(=O)N3C12CC3CC(CC(C3)C1)C2	none
CCCOc1ccc(C2C(C(=O)c3ccc(C)o3)=C(O)C(=O)N2Cc2ccco2)cc1OCC (configuration not stated)	NS3 helicase inh 37 | NS3 helicase cf 55 | DNA FID counter-2 inactive | DNA FID DR inactive
Cc1ccc2sc(NC(=O)C3CC3)nc2c1C	none
CCOc1ccc(-c2cc(N)n(S(=O)(=O)c3ccc(OC)c(OC)c3)n2)cc1	none
CN(Cc1ccc(C(C)(C)C)cc1)C(=O)c1ccc2c(=O)n3c(nc2c1)CCC3	none (no result: GPR7 antagonist, pCIP destab, DNA FID counter-1, NS3 helicase inh)
CCOC(=O)C1=C(C)N=c2s/c(=C\c3ccc(C(=O)O)cc3)c(=O)n2C1c1ccc(OC)cc1OC (configuration not stated)	none (no result: pCIP destab)
CCOC(=O)c1c(-c2ccc(C)cc2)csc1NC(=O)C1CC=CCC1C(=O)O (configuration not stated)	NS3 helicase inh 43 | NS3 helicase cf 74 | DNA FID counter-2 inactive
O=C(COc1ccc2c(c1)OCO2)Nc1ccccc1F	none
NC(=O)c1sc2nc3c(c(-c4ccco4)c2c1N)CCC3	NS3 helicase inh 58 | NS3 helicase cf inactive | DNA FID counter-2 inactive
CCOC(=O)c1c(NS(C)(=O)=O)sc2c1CCC(C)C2 (configuration not stated)	none
CN(C)c1ccc(NC(=O)Oc2ccccc2)cc1	NS3 helicase inh 44 | NS3 helicase cf inactive | DNA FID counter-2 inactive
Cc1nc2c(C(=O)NCc3ccccc3Cl)c[nH]n2c(=O)c1Cl	NS3 helicase inh 56 | NS3 helicase cf 46 | DNA FID counter-2 inactive
CCOC(=O)c1c(N)sc2c1CCC(C)C2 (configuration not stated)	NS3 helicase inh 43 | NS3 helicase cf inactive | DNA FID counter-2 inactive
CC(=O)c1c(C)oc2ccc(NS(=O)(=O)c3ccc(C)cc3)cc12	none
O=C(N/N=C/c1cc(Br)c(Br)o1)c1ccc2c(c1)OCCO2	NS3 helicase inh 37 | NS3 helicase cf inactive | DNA FID counter-2 inactive
N#C/C(=C\c1cccs1)C(=O)c1ccccc1Cl	NS3 helicase inh 41 | NS3 helicase cf inactive | DNA FID counter-2 inactive
C#CCOCCOCCOCCNc1nc(N2CCN(C(=O)[C@H](CCC(=O)O)n3cc(C(N)CO)nn3)CC2)nc(N2CCN(C(=O)[C@H](Cc3ccc(O)cc3)n3cc(C(N)CC(C)C)nn3)CC2)n1 (some centres not stated)	none
Cc1cc(OCCNCCO)cc(C)c1Cl	none
CCc1cccc(NC(=O)C2CC2c2ccccc2)c1 (configuration not stated)	none
COC(=O)c1c(NC(=O)CSc2nc3ccccc3c(=O)n2-c2ccccc2)sc(C)c1C	NS3 helicase inh 48 | NS3 helicase cf inactive | DNA FID counter-2 inactive
COc1ccccc1-n1c(SCC(=O)NC(C)(C)C)nc(O)cc1=O	NS3 helicase inh 36.3 | NS3 helicase cf inactive | DNA FID counter-2 inactive
CCc1ccc(-c2nc3ccc(Br)cc3c(C(=O)O)c2C)s1	none (no result: HCV core dimer)
Cc1cccc(CSc2nc3sc(C)c(C)c3c(=O)n2Cc2ccco2)c1	NS3 helicase inh 39 | NS3 helicase cf inactive | DNA FID counter-2 inactive
Cc1occc1C(=O)NNC(=S)NC(=O)COc1ccc(Cl)cc1Cl	NS3 helicase inh 72 | NS3 helicase cf 58 | DNA FID counter-2 inactive | DNA FID DR inactive
CC(C)C/C(O)=C/c1nc2cc(Cl)ccc2oc1=O	NS3 helicase inh 38.5 | NS3 helicase cf inactive | DNA FID counter-2 inactive
CC(Sc1nc2c(c(=O)[nH]1)CCCC2)C(=O)Nc1ccccc1C#N (configuration not stated)	none
COc1ccc(CNC(=O)CN(Cc2ccco2)C(=O)CNS(=O)(=O)c2ccc(F)cc2)cc1	none
Cc1ccc(-n2sc3ccccc3c2=O)cc1S(=O)(=O)N1CCCCC1	NS3 helicase inh 47 | NS3 helicase cf inactive | DNA FID counter-2 inactive
O=C(NCc1ccco1)/C(=C\C=C\c1ccccc1)NC(=O)c1ccccc1Br	none
Cc1sc2nc(SCc3ccccc3)n(Cc3ccco3)c(=O)c2c1C	none
O=C1C(=O)N(Cc2ccco2)C(c2cccs2)/C1=C(\O)c1cccc([N+](=O)[O-])c1 (configuration not stated)	NS3 helicase inh 43 | NS3 helicase cf inactive | DNA FID counter-2 inactive
COc1ccc(-c2nc(N3CCN(C)CC3)sc2-c2ccc(OC)cc2)cc1	none
Oc1cccc(C=Nc2cccc3ccccc23)c1O	NS3 helicase inh 46 | NS3 helicase cf inactive | DNA FID counter-2 inactive
NS(=O)(=O)c1ccc(N2C(=O)C(=O)/C(=C(/O)c3ccccc3)C2c2ccc(Cl)cc2)cc1 (configuration not stated)	NS3 helicase inh 40.8 | NS3 helicase cf inactive | DNA FID counter-2 inactive
COc1ccccc1CNC(=O)CSc1ccc(-c2ccncc2)nn1	none
COc1ccc(CNC(=O)CS(=O)(=O)Cc2nc(-c3ccc(OC)cc3)oc2C)cc1	none
S=c1nc[nH]c2c1cnn2Cc1ccccc1	NS3 helicase inh 41 (no result: HCV core dimer) | NS3 helicase cf inactive | DNA FID counter-2 inactive
O=S(=O)(Nc1ncnc2sc3c(c12)CCC3)c1cc(F)ccc1F	none
O=S(=O)(c1ccc(Cl)c(C(F)(F)F)c1)N1CCN(CC(O)COc2ccccc2F)CC1 (configuration not stated)	none
CCOC(=O)C1=C(C)Nc2[nH]c(=O)[nH]c(=O)c2C1c1cccs1 (configuration not stated)	none
O=C(CSc1cccc[n+]1[O-])Nc1ccc2c(c1)OCO2	none
CCOc1ccc(NC(=O)C2CCCN(C)C2)cc1 (configuration not stated)	none
COc1cc(NC(=O)C(=O)NNC(=O)C2CCCCC2)c(OC)cc1Cl	NS3 helicase inh 36 | NS3 helicase cf inactive | DNA FID counter-2 inactive
Cc1ccc(C(=O)OCC(=O)c2c[nH]c3ccccc23)cc1	none
Nc1c(C(=O)NC2CC2)sc2nc3c(c(-c4ccco4)c12)CC/C3=C/c1ccco1	HCV core dimer 104, NS3 helicase inh 69 | NS3 helicase cf 99 | DNA FID counter-2 inactive | DNA FID DR inactive
COc1cccc(CNC(=O)c2ccccc2NC(=O)C2=C(C)OCCS2)c1	none
COc1cccc(NC(=O)c2ccnc(N3CCC(C(=O)NCc4ccccc4OC)CC3)c2)c1	none
CCC(Cc1ccccc1)NC(=O)C1CC1 (configuration not stated)	NS3 helicase inh 40.5 (no result: HCV core dimer) | NS3 helicase cf inactive | DNA FID counter-2 inactive
CCCCn1c(NS(=O)(=O)c2ccc(C)cc2)c(S(=O)(=O)c2ccccc2)c2nc3ccccc3nc21	NS3 helicase inh 37.8 | NS3 helicase cf 71.7 | DNA FID counter-2 inactive | DNA FID DR inactive
O=C(CC1SC(N2CCOCC2)=NC1=O)Nc1cc([N+](=O)[O-])ccc1Cl (configuration not stated)	none

Assay outcomes as filed in PubChem BioAssay.
